Calls of active or inactive are those of the source. The calls are words filed in the database; no cut-off is given here.
Key:
[1] = system: A549; assay: Antiproliferative activity against human A549 cells assessed as cell growth inhibition measured after 72 hrs by MTT assay; format: functional, cell-based; details: A549, 72 h
Summary of the method: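 Cells seeded at 3000 exponentially growing cells/well and incubated 12 h at 37 °C. Medium then replaced with fresh medium containing graded compound concentrations for 72 h; 5-FU positive control. MTT (5 mg/mL solution) added for 4 h, formazan dissolved in DMSO, absorbance read at 570 nm (reference 630 nm). Relative percentage inhibition of viable cells calculated; IC50 reported as mean ± standard deviation.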

[2] = system: MCF7; assay: Potency index, ratio of 5-FU IC50 to test compound IC50 for anticancer activity against human MCF7 cells measured after 72 hrs by MTT assay; format: functional
Summary of the method: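 MTT assay: 3000 exponentially growing cells per well, 12 h at 37 °C. Medium replaced with compound at a range of concentrations for 72 h. MTT (5 mg/mL stock) added for 4 h, formazan dissolved in DMSO. Absorbance read at 570 nm (reference 630 nm); percent inhibition gives IC50. Index is 5-FU IC50 divided by test-compound IC50.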

[3] = system: MCF7; assay: Cell cycle arrest in human MCF7 cells assessed as accumulation at G2/M phase at 2 uM measured after 48 hrs by propidium iodide staining based flow cytometry (reference value: 0.01 %); format: functional
[4] = system: MCF7; assay: Cell cycle arrest in human MCF7 cells assessed as accumulation at G1 phase at 4 uM measured after 48 hrs by propidium iodide staining based flow cytometry (reference value: 70.09 %); format: functional
[5] = system: MCF7; assay: Cell cycle arrest in human MCF7 cells assessed as accumulation at S phase at 4 uM measured after 48 hrs by propidium iodide staining based flow cytometry (reference value: 25.34 %); format: functional
[6] = system: MDA-MB-231; assay: Cell cycle arrest in human MDA-MB-231 cells assessed as accumulation at G1 phase at 6 uM measured after 48 hrs by propidium iodide staining based flow cytometry (reference value: 46.28 %); format: functional
[7] = system: MDA-MB-231; assay: Cell cycle arrest in human MDA-MB-231 cells assessed as accumulation at G2/M phase at 9 uM measured after 48 hrs by propidium iodide staining based flow cytometry (reference value: 15.46 %); format: functional
[8] = system: MDA-MB-231; assay: Induction of apoptosis in human MDA-MB-231 cells assessed as late apoptotic cells at 3 uM measured after 48 hrs by Annexin V-FITC/propidium iodide staining based flow cytometric analysis (reference value: 0.3%); format: functional
[9] = system: MDA-MB-231; assay: Induction of apoptosis in human MDA-MB-231 cells assessed as late apoptotic cells at 6 uM measured after 48 hrs by Annexin V-FITC/propidium iodide staining based flow cytometric analysis (reference value: 0.3%); format: functional
[10] = system: MDA-MB-231; assay: Induction of mitochondrial membrane potential loss in human MDA-MB-231 cells assessed as red fluorescence intensity at 6 uM measured after 48 hrs by JC1 staining-based flow cytometry analysis (reference value: 99.2 %); format: functional
[11] = system: MDA-MB-231; assay: Induction of mitochondrial membrane potential loss in human MDA-MB-231 cells assessed as green fluorescence intensity at 6 uM measured after 48 hrs by JC1 staining-based flow cytometry analysis (reference value: 0.8 %); format: functional
[12] = system: MCF7; assay: Induction of DNA damage in human MCF7 cells assessed as increase in Chk1 protein expression at 1 to 4 uM measured after 48 hrs by western blot analysis; format: functional, cell-based; details: dose 1-4 µM
Summary of the method: (§1)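 Cells exposed to graded concentrations for 48 h, then proteins extracted. Run on SDS-PAGE (5–15% gels) and transferred to nitrocellulose. Blocked 2 h in 5% nonfat milk in PBS/0.1% Tween 20, primary antibody overnight at 4 °C, biotin-conjugated secondary 1 h. Visualized on X-ray film with densitometric quantitation; three independent experiments.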

[13] = system: MCF7; assay: Induction of apoptosis in human MCF7 cells assessed as increase in cleaved caspase 3 protein expression at 1 to 4 uM measured after 48 hrs by western blot analysis; format: functional, cell-based; details: dose 1-4 µM
Summary of the method: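 MCF-7 and MDA-MB-231 breast cancer cells treated 48 h with a concentration series, then lysed for protein. SDS-PAGE on 5–15% gels, transfer to nitrocellulose. Blocked 2 h in 5% nonfat milk/PBS-0.1% Tween 20, primary antibodies overnight at 4 °C, biotin-conjugated secondary 1 h. X-ray film detection with densitometric quantification.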

[14] = system: MDA-MB-231; assay: Inhibition of PI3K/AKT signalling pathway in human MDA-MB-231 cells assessed as downregulation of AKT phosphorylation at Ser473 residue at 3 to 9 uM measured after 48 hrs by Western blot analysis; format: cell-based; details: dose 3-9 µM
Summary of the method: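 After 48 h exposure to compound at several concentrations, cells collected and proteins extracted. SDS-PAGE on 5–15% gels, transfer to nitrocellulose, blocking 2 h in 5% nonfat milk in PBS/0.1% Tween 20, primary antibodies overnight at 4 °C, biotin-conjugated secondary 1 h. Detection on X-ray film; band densitometry.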

[15] = system: MCF7; assay: Cell cycle arrest in human MCF7 cells assessed as accumulation of cells at G2/M phase at 4 uM in presence of inhibitor cdc25c inhibitor, NSC663284 measured after 48 hrs by PI staining based flow cytometry; format: functional
Summary of the method: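 Four arms (untreated, test compound alone, 0.3 NSC663284 alone, combination) applied to cells for 48 h. Cells were fixed in 70% ice-cold ethanol at 4 °C overnight and stained with RNase/PI for 30 min in the dark. G2/M fraction was read by flow cytometry.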

[16] = system: MCF7; assay: Induction of G2/M phase cell cycle arrest in human MCF7 cells assessed as upregulation of cdc25c protein expression at 4 uM measured after 48 hrs in presence of cdc25c inhibitor, NSC663284 by western blot analysis; format: functional, cell-based
Summary of the method: (§2)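 Four groups (untreated, test compound, 0.3 NSC663284, combination) treated 48 h before protein extraction. Lysates resolved by SDS-PAGE (5–15%) and blotted to nitrocellulose. Blocked 2 h in 5% milk/PBS-0.1% Tween 20, primary antibody overnight at 4 °C, biotinylated secondary 1 h. Detected on X-ray film and quantified by densitometry.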

[17] = system: MCF7; assay: Induction of G2/M phase cell cycle arrest in human MCF7 cells assessed as upregulation of p-cdc25c protein expression at 4 uM measured after 48 hrs in presence of cdc25c inhibitor, NSC663284 by western blot analysis; format: functional, cell-based; summary of the method: as §2
[18] = system: MDA-MB-231; assay: Induction of apoptosis in human MDA-MB-231 cells assessed as increase in cleaved caspase 3 protein expression at 9 uM measured after 48 hrs in presence of cdc25c inhibitor, NSC663284 by western blot analysis; format: functional, cell-based
Summary of the method: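 Four arms per cell line: untreated, test compound, 0.3 µM NSC663284 alone, and combination. Proteins harvested after 48 h and resolved by SDS-PAGE on 5–15% gels, transferred to nitrocellulose. Blocked 2 h in milk/PBS-Tween, primary antibodies overnight at 4 °C, biotin-conjugated secondary. Read on X-ray film with densitometry.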

[19] = system: MCF7; assay: Induction of G2/M phase cell cycle arrest in human MCF7 cells assessed as upregulation of p-cdc25c at ser216 residue protein expression at 4 uM measured after 48 hrs by western blot analysis; format: functional, cell-based; summary of the method: as §1

For `C[C@H]1O[C@@H](n2cnc3c(N)nc(F)nc32)[C@H](O)[C@H]1OCP(=O)([O-])[O-].[Na+].[Na+]`, the IC50 [1] was 3.48 µM, the “Ratio IC50” value [2] was 41 and the Activity [3] was 17.9%. The Activity [4] was 41.95%, the Activity [5] was 31.16% and the Activity [6] was 37.3%. It also gave an Activity [7] of 31.49%, an Activity [8] of 13% and an Activity [9] of 18.8%. For the same compound, the Activity [10] was 63.8%, the Activity [11] was 36.2% and the Activity [12] was “Active”. The Activity [13] was “Active”, the inhibition [14] was “Active” and the Activity [15] was “inactive”. For the same compound, the Activity [16] was “inactive”, the Activity [17] was “inactive” and the Activity [18] was “inactive”. The Activity [19] was “Active”.

Source: ChEMBL document CHEMBL4837218, “Synthesis and in vitro antitumour activity of 4(R)-methyl-3-O-phosphonomethyl-α-l-threose nucleosides” (Eur J Med Chem, 2021)
